# ChEMBL document CHEMBL4428107 (Bioorg Med Chem, 2016)
# Tests used:
# Histone deacetylase 2 = Histone deacetylase 2 (Homo sapiens, UniProt Q92769); experiment: Inhibition of full length recombinant human HDAC2 expressed in baculovirus expression system using fluorogenic peptide RHKK(Ac) as substrate by fluorescence assay
# MCF7 = experiment: Antiproliferative activity against human MCF7 cells assessed as reduction in cell viability after 72 hrs by MTS-PMS assay; conditions: MCF7, 72 h
# [1] = Antiproliferative activity against human PBMC assessed as reduction in cell viability after 70 hrs by Quanti-blue assay; type: cell-based
# Summary of the method: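 QB fluorescence viability assay; hPBMCs purified by density centrifugation from purchased human blood, stored frozen, resuspended in RPMI-1640 with 10% heat-inactivated FBS, HEPES, pyruvate, non-essential amino acids and BME; seeded at 10^6 cells/mL. Compounds at 50 μM, 70 h plus 2 h with detection reagent; λex 530/λem 590 nm. Three independent repeats.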
# HuT78 = experiment: Antiproliferative activity against human HUT78 cells assessed as reduction in cell viability after 70 hrs by Quanti-blue assay; type: functional; conditions: Homo sapiens, HuT78, 70 h
# Summary of the method: (§1)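 Quanti-Blue viability kit. HuT-78 and Molt-4 cells were grown in RPMI-1640 and seeded at 10^5 cells/mL. Compounds were screened at 50 μM for 70 h, with detection reagent present for the final 2 h. Fluorescence was read at ex 530/em 590 nm. IC50 from dose-response came from linear regression. Three independent runs.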
# MDA-MB-231 = experiment: Antiproliferative activity against human MDA-MB-231 cells assessed as reduction in cell viability after 72 hrs by MTS-PMS assay; type: functional; conditions: MDA-MB-231, 72 h
# Summary of the method: (§2)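 MTS-PMS viability test. Cells were seeded at 3,000/well and left 24 h at 37 °C, 5% CO2, then exposed to compound for 72 h. Screening was at 50 μM for HCT116 and MCF-7 and […], with final DMSO ≤1%. MTS:PMS was mixed 20:1, added for 3 h, and absorbance read at 490 nm. At least two independent runs were done, each in triplicate.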
# HCT-116 = experiment: Antiproliferative activity against human HCT116 cells assessed as reduction in cell viability after 72 hrs by MTS-PMS assay; type: functional; conditions: Homo sapiens, HCT-116, 72 h; summary of the method: as §2
# MOLT-4 = experiment: Antiproliferative activity against human MOLT4 cells assessed as reduction in cell viability after 70 hrs by Quanti-blue assay; type: functional; conditions: Homo sapiens, MOLT-4, 70 h; summary of the method: as §1
# [2] = Immunomodulatory activity in human TALL-104 cells assessed as effect on degranulation by measuring augmentation of CD3-stimulated anti-LAMP fluorescence at 100 uM preincubated for 30 mins followed by anti-LAMP addition and incubated for 50 mins in the dark by flow cytometric analysis relative to control; type: functional
# Chain of Histone deacetylase 2 (Q92769 whole entry): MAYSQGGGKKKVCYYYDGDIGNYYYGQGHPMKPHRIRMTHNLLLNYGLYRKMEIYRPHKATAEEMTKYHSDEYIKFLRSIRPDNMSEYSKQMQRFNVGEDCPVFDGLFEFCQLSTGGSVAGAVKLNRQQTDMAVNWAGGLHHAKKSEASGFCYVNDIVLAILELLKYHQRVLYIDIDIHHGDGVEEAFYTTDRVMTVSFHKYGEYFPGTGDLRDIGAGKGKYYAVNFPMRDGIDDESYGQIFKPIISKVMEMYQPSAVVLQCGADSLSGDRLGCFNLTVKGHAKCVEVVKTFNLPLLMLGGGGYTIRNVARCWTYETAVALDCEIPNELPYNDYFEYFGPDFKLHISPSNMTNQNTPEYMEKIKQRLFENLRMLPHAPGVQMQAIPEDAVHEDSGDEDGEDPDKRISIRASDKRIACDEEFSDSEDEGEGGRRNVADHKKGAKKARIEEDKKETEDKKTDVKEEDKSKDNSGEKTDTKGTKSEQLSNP
SMILES,IC50 (Histone deacetylase 2),GI50 (MCF7),GI50 at 70 h [1],GI50 (HuT78),GI50 (MDA-MB-231),GI50 (HCT-116),GI50 (MOLT-4),Activity [2]
O=C(CCCNC(=O)OCCF)NCCc1ccccc1,> 1 µM,> 50 µM,> 50 µM,> 50 µM,> 50 µM,> 50 µM,> 50 µM,92%
CCOC(=O)NCCCCCC(=O)Nc1ccccc1,> 1 µM,> 50 µM,> 50 µM,> 50 µM,> 50 µM,> 50 µM,> 50 µM,–
CCOC(=O)NCCC(=O)NCCCCc1ccccc1,> 1 µM,> 50 µM,> 50 µM,> 50 µM,> 50 µM,> 50 µM,> 50 µM,83%
O=C(CCCNC(=O)N1CCCC1=O)NCCc1ccccc1,> 1 µM,> 50 µM,> 50 µM,> 50 µM,> 50 µM,> 50 µM,> 50 µM,95%
CCSC(=O)NCCCC(=O)NCCc1ccccc1,> 1 µM,> 50 µM,> 50 µM,> 50 µM,> 50 µM,> 50 µM,> 50 µM,76%
COC(=O)NCCCC(=O)NCCc1ccccc1,> 1 µM,> 50 µM,> 50 µM,> 50 µM,> 50 µM,> 50 µM,> 50 µM,81%
CCOC(=O)NCCCC(=O)Nc1nc(-c2cccc([N+](=O)[O-])c2)cs1,> 1 µM,> 50 µM,> 50 µM,> 50 µM,> 50 µM,> 50 µM,> 50 µM,58%
CCOC(=O)NCCCC(=O)Nc1ccc(O[Si](C)(C)C(C)(C)C)cc1,> 1 µM,13.8 µM,> 50 µM,> 50 µM,> 50 µM,> 50 µM,> 50 µM,171%
CCCOC(=O)NCCCC(=O)NCCc1ccccc1,> 1 µM,> 50 µM,> 50 µM,> 50 µM,> 50 µM,> 50 µM,> 50 µM,94%
CCNC(=O)OCCCC(=O)NCCc1ccccc1,> 1 µM,> 50 µM,> 50 µM,> 50 µM,> 50 µM,> 50 µM,> 50 µM,100%
CC(C)(C)OC(=O)NCCCC(=O)NCCc1ccccc1,> 1 µM,> 50 µM,> 50 µM,> 50 µM,> 50 µM,> 50 µM,> 50 µM,82%
CCOC(=O)NCCc1ccccc1,> 1 µM,> 50 µM,> 50 µM,> 50 µM,> 50 µM,> 50 µM,> 50 µM,90%
CCOC(=O)NCCCC(=O)Nc1nccs1,> 1 µM,> 50 µM,> 50 µM,> 50 µM,> 50 µM,> 50 µM,> 50 µM,91%
CCOC(=O)NCC(=O)NCCCCc1ccccc1,> 1 µM,> 50 µM,> 50 µM,> 50 µM,> 50 µM,> 50 µM,> 50 µM,81%
CCOC(=O)NCCCCCC(=O)NCCc1ccccc1,> 1 µM,> 50 µM,> 50 µM,> 50 µM,> 50 µM,> 50 µM,> 50 µM,98%
CCOC(=O)NCCCCC(=O)NCCc1ccccc1,> 1 µM,> 50 µM,> 50 µM,> 50 µM,> 50 µM,> 50 µM,> 50 µM,83%
CCNC(=O)NCCCC(=O)NCCc1ccccc1,> 1 µM,> 50 µM,> 50 µM,> 50 µM,> 50 µM,> 50 µM,> 50 µM,106%
CCOC(=O)NCCCCC(=O)NCc1ccccc1,> 1 µM,> 50 µM,> 50 µM,> 50 µM,> 50 µM,> 50 µM,> 50 µM,93%

SMILES,IC50 (Histone deacetylase 2),GI50 (MCF7),GI50 at 70 h [1],GI50 (HuT78),GI50 (MDA-MB-231),GI50 (HCT-116),GI50 (MOLT-4),Activity [2]
CCOC(=O)NCCCC(=O)NCCc1cccc(Cl)c1,> 1 µM,> 50 µM,> 50 µM,> 50 µM,> 50 µM,> 50 µM,> 50 µM,75%
CCOC(=O)NCCCC(=O)NCCc1cccc(F)c1,> 1 µM,> 50 µM,> 50 µM,> 50 µM,> 50 µM,> 50 µM,> 50 µM,90%
CCOC(=O)NCC(=O)NCCc1ccccc1,> 1 µM,> 50 µM,> 50 µM,> 50 µM,> 50 µM,> 50 µM,> 50 µM,86%
CCOC(=O)NCCCC(=O)OCCc1ccccc1,> 1 µM,> 50 µM,> 50 µM,> 50 µM,> 50 µM,> 50 µM,> 50 µM,88%
CCOC(=O)NCCCC(=O)N[C@@H](Cc1ccccc1)C(=O)OC,> 1 µM,> 50 µM,> 50 µM,> 50 µM,> 50 µM,> 50 µM,> 50 µM,90%
CCOC(=O)NCCCC(=O)NCCC(C)C,> 1 µM,> 50 µM,> 50 µM,> 50 µM,> 50 µM,> 50 µM,> 50 µM,88%
CCCCOC(=O)NCCCC(=O)NCCc1ccccc1,> 1 µM,> 50 µM,> 50 µM,> 50 µM,> 50 µM,> 50 µM,> 50 µM,101%
CC(=O)SCCC(=O)NCCCC(=O)NCCc1ccccc1,> 1 µM,> 50 µM,> 50 µM,> 50 µM,> 50 µM,> 50 µM,> 50 µM,77%
O=C(CCCNC(=S)N1CCCC1=O)NCCc1ccccc1,> 1 µM,> 50 µM,> 50 µM,> 50 µM,> 50 µM,> 50 µM,> 50 µM,94%
C#CCOC(=O)NCCCC(=O)NCCc1ccccc1,> 1 µM,> 50 µM,> 50 µM,> 50 µM,> 50 µM,> 50 µM,> 50 µM,105%
CCOC(=O)NCCC(=O)NCCc1ccccc1,> 1 µM,> 50 µM,> 50 µM,> 50 µM,> 50 µM,> 50 µM,> 50 µM,91%
CCOC(=S)NCCCC(=O)NCCc1ccccc1,> 1 µM,> 50 µM,> 50 µM,> 50 µM,> 50 µM,> 50 µM,> 50 µM,105%
COc1cccc2c1C(=O)c1c(O)c3c(c(O)c1C2=O)C[C@@](O)(C(=O)CO)C[C@@H]3O[C@H]1C[C@H](N)[C@H](O)[C@H](C)O1 [DOXORUBICIN],–,–,–,–,10.7 µM,21.4 µM,–,–
CCOC(=O)NCCCC(=O)NCCc1ccc(Cl)cc1,> 1 µM,> 50 µM,> 50 µM,> 50 µM,> 50 µM,> 50 µM,> 50 µM,85%
C=CCOC(=O)NCCCC(=O)NCCc1ccccc1,> 1 µM,> 50 µM,> 50 µM,> 50 µM,> 50 µM,> 50 µM,> 50 µM,87%
O=C(CCCCCCC(=O)Nc1ccccc1)NO [VORINOSTAT],–,29.1 µM,–,–,–,–,–,–
CCC(=O)NCCCC(=O)NCCc1ccccc1,> 1 µM,> 50 µM,> 50 µM,> 50 µM,–,> 50 µM,> 50 µM,91%
